The results in this text go back to ChEMBL document CHEMBL1154857, “Antimycobacterial flavonoids from the leaf extract of Galenia africana” (J Nat Prod, 2009).

The test system of assay [1] is Mycolicibacterium smegmatis. Put plainly: Antibacterial activity against Mycobacterium smegmatis MC2 155 by microplate dilution method. It counts as functional. As to conditions: str. MC2 155. An outline of the steps:
(§1)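 M. smegmatis MC2 155 tested by microplate broth dilution. Highest concentration tested was 620.0 µg/mL. Read-out was MIC, and MBC where determined.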

The subject of the next assay is U-937. Put plainly: Cytotoxicity against human U937 cells. Type of assay: cell-based.
Assay [2] has as its system Mycobacterium tuberculosis. Put plainly: Antitubercular activity against Mycobacterium tuberculosis H37Rv infected in human U937 cells at MBC by radiometric method. It counts as functional, U-937.
The test system of assay [3] is Mycobacterium tuberculosis. Put plainly: Antitubercular activity against Mycobacterium tuberculosis H37Rv infected in human U937 cells by radiometric method. It counts as functional, U-937.
The test system of assay [4] is Mycobacterium tuberculosis. Briefly: Antitubercular activity against Mycobacterium tuberculosis H37Rv by radiometric method. Type of assay: functional. The method, boiled down:
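M. tuberculosis H37Rv (ATCC […], drug-susceptible) tested by the radiometric BACTEC method. MIC was judged from ΔGI against a control vial inoculated at 10⁻² dilution. MBC was also determined. Highest concentration tested was 620.0 µg/mL.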

Assay [5] addresses Mycothione reductase (Mycobacterium tuberculosis) (UniProt P9WHH3). Put plainly: Inhibition of Mycobacterium tuberculosis mycothiol disulfide reductase assessed as NADPH oxidation at 800 uM by Ellmans reagent method. An outline of the steps:
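M. tuberculosis mycothiol disulfide reductase (NADPH-dependent) used with the mycothiol analogue BnOMSH as substrate. Activity was followed as the increase in absorbance at […] from reduction of Ellman's reagent by the BnOMSH formed.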

For assay [6], the system named is Mycolicibacterium smegmatis. Briefly: Antibacterial activity against Mycobacterium smegmatis MC2 155 at 620 ug/ml by microplate dilution method. As to conditions: str. MC2 155. Type of assay: functional, organism-based. An outline of the steps: as §1

In brackets after ≈: the same amount, converted by molar mass. Activity calls are given as the source filed them. The rule behind the calls is not given here.

Sequence of Mycothione reductase (Mycobacterium tuberculosis) (P9WHH3 whole entry): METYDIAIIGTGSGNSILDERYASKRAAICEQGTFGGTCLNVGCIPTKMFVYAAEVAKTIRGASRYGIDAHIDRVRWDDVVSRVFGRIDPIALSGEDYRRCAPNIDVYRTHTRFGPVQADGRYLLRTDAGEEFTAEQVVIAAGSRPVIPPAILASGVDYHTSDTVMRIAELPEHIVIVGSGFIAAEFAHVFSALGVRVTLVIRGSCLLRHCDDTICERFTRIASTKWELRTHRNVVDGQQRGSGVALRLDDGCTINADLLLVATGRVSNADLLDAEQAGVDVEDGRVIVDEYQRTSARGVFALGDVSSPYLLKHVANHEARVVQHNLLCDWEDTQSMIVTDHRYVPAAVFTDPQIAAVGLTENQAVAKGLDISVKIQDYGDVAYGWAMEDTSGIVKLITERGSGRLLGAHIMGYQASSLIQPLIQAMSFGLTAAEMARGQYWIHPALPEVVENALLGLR

In assay [1], `O=C(O)c1cn(C2CC2)c2cc(N3CCNCC3)c(F)cc2c1=O` [CIPROFLOXACIN] displayed an MBC of 2.2 µM (≈ 0.729 µg/mL) and an MIC of 1.5 µM (≈ 0.497 µg/mL).

On to `O=C(/C=C/c1ccccc1)c1ccc(O)cc1O` [2',4'-DIHYDROXYCHALCONE], for which the IC50 with U-937 came to 80.2 µM. Moreover, the MBC is 234 µM (≈ 56.3 µg/mL) in assay [1] and 416 µM (≈ 100 µg/mL) in assay [3]. The MIC in assay [1] came to 469 µM (≈ 113 µg/mL); in assay [3], 195 µM (≈ 46.9 µg/mL); in assay [4], 195 µM (≈ 46.9 µg/mL). The “inhibition (INH)” value in assay [2] turned out to be 99.5%. In addition, the inhibition result in assay [5] was “inactive”.

Consider `NNC(=O)c1ccncc1` [ISONIAZID], for which the MIC in assay [3] stood at 2.9 µM (≈ 0.398 µg/mL); in assay [4], 1.4 µM (≈ 0.192 µg/mL).

For `O=C(/C=C/c1cccc(O)c1)c1ccc(O)cc1O`, the MIC result in assay [6] was “inactive”. This compound also registered an IC50 with U-937 of 415 µM. Also, the “inhibition (INH)” value in assay [2] amounted to 99.5%. Further, in assay [3], the MBC is 368 µM (≈ 94.2 µg/mL) and the MIC came to 184 µM (≈ 47.1 µg/mL). In assay [4], this compound displayed an MIC of 417 µM (≈ 107 µg/mL). The inhibition result in assay [5] is “inactive”.

Consider `COc1cccc2c1C(=O)c1c(O)c3c(c(O)c1C2=O)C[C@@](O)(C(=O)CO)C[C@@H]3O[C@H]1C[C@H](N)[C@H](O)[C@H](C)O1` [DOXORUBICIN], for which the IC50 with U-937 is 1.1 µM.

On to `O=C1C[C@@H](c2ccccc2O)Oc2cc(O)cc(O)c21`, for which the IC50 with U-937 was 110 µM. Moreover, the MBC was 441 µM (≈ 120 µg/mL) in assay [1] and 735 µM (≈ 200 µg/mL) in assay [3]. Further, the figures for the minimal inhibitory concentration (MIC) in assay [1], in assay [3] and in assay [4] were 110 µM (≈ 30 µg/mL), 368 µM (≈ 100 µg/mL) and 368 µM (≈ 100 µg/mL), respectively. Besides, the “inhibition (INH)” value in assay [2] was determined as 99.5%. Further, the inhibition entry in assay [5] is “inactive”.

With `COc1c(O)ccc(C(=O)/C=C/c2cccc(O)c2)c1O`, half-maximal inhibition in the assay with U-937 (IC50) was put at 333 µM.
